ChEMBL document CHEMBL2203131, “An unusually cold active nitroreductase for prodrug activations” (Bioorg Med Chem, 2012)

Experiments:
[1] = system: Staphylococcus saprophyticus; experiment: Activity of Staphylococcus saprophyticus ATCC 15305 Ssap-NtrB assessed as residual activity measured for 10 mins at 3 degC by spectrophotometric analysis
[2] = Prodrug conversion in sodium phosphate buffer using NAD(P)H as cofactor assessed as Bacillus amyloliquefaciens CAMR 0454 ywrO-mediated reduction by steady state kinetics analysis; assay type: ADME
[3] = Ratio of apparent Kcat to apparent Km for Staphylococcus saprophyticus ATCC 15305 Ssap-NtrB-mediated reduction by steady state kinetics analysis; assay type: ADME
How it was run: (§1)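 Steady-state kinetics with purified His6-Ssap-NtrB used CB1954 at 0.05–4 mM or a series of SN23862 concentrations in 50 mM Tris-Cl pH 7.0 containing 4% DMSO. Parameters came from nonlinear Michaelis–Menten fitting. One unit is defined as 1 µmol substrate converted per min, and specific activity was expressed per mg active enzyme.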

[4] = Prodrug conversion in Tris-HCl buffer assessed as Staphylococcus saprophyticus ATCC 15305 Ssap-NtrB-mediated reduction by steady state kinetics analysis; assay type: ADME; details: for Km: read-out: Km(app); how it was run: as §1
[5] = Prodrug conversion in Tris-HCl buffer assessed as Staphylococcus saprophyticus ATCC 15305 Ssap-NtrB-mediated reduction after 30 mins by HPLC analysis; assay type: ADME; details: 0.5 h
How it was run: (§2)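 CB1954 (1 mM final) or SN23862 (80 µM) was incubated in degassed 50 mM Tris-Cl pH 7.0, kept anaerobic by nitrogen bubbling, with 50 µg/ml Ssap-NtrB and 3.4 mM NADPH for at least 30 min at 18–20 °C. Reactions were stopped with ice-cold methanol, held at −80 °C, then centrifuged. Products were resolved by reverse-phase C18 HPLC with an acetonitrile–water gradient. Detection was at 260/420 nm, or 390/450 nm for SN23862.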

[6] = system: Staphylococcus saprophyticus; experiment: Activity of Staphylococcus saprophyticus ATCC 15305 Ssap-NtrB assessed as residual activity measured for 10 mins at 15 degC by spectrophotometric analysis
[7] = Ratio of apparent Kcat/apparent Km for Escherichia coli NfsB to apparent Kcat/apparent Km for Staphylococcus saprophyticus ATCC 15305 Ssap-NtrB; assay type: ADME
[8] = Ratio of apparent Kcat to apparent Km for Escherichia coli NfsB-mediated prodrug conversion using NADH as cofactor by steady state kinetics analysis; assay type: ADME
[9] = Ratio of apparent Kcat to apparent Km for Escherichia coli NfsB-mediated prodrug conversion using NADPH as cofactor by steady state kinetics analysis; assay type: ADME
[10] = Prodrug conversion in Tris-HCl buffer using NADH as cofactor assessed as Escherichia coli NfsB-mediated reduction by steady state kinetics analysis; assay type: ADME; details: for Km: read-out: Km(app)
[11] = Prodrug conversion in Tris-HCl buffer using NADPH as cofactor assessed as Escherichia coli NfsB-mediated reduction by steady state kinetics analysis; assay type: ADME; details: for Km: read-out: Km(app)
[12] = Ratio of apparent Km for Escherichia coli NfsB-mediated prodrug conversion to apparent Km for Staphylococcus saprophyticus ATCC 15305 Ssap-NtrB-mediated prodrug conversion; assay type: ADME
[13] = Prodrug conversion in buffer using NADH as cofactor assessed as Escherichia coli AzoR-mediated reduction by steady state kinetics analysis; assay type: ADME
[14] = Ratio of apparent Kcat to apparent Km for Escherichia coli AzoR-mediated prodrug conversion using NADPH as cofactor by steady state kinetic analysis; assay type: ADME
[15] = Prodrug conversion in buffer using NADPH as cofactor assessed as Escherichia coli AzoR-mediated reduction by steady state kinetics analysis; assay type: ADME
[16] = Ratio of apparent Kcat to apparent Km for Escherichia coli NfsA-mediated prodrug conversion using NADPH as cofactor by steady state kinetic analysis; assay type: ADME
[17] = Prodrug conversion in buffer using NADPH as cofactor assessed as Escherichia coli NfsA-mediated reduction by steady state kinetics analysis; assay type: ADME
[18] = Ratio of apparent Kcat to apparent Km for Bacillus amyloliquefaciens CAMR 0454 ywrO-mediated prodrug conversion using NADPH as cofactor by steady state kinetic analysis; assay type: ADME
[19] = Prodrug conversion in sodium phosphate buffer using NADPH as cofactor assessed as Bacillus amyloliquefaciens CAMR 0454 ywrO-mediated reduction by steady state kinetics analysis; assay type: ADME
[20] = Prodrug conversion in Tris-HCl buffer assessed as Staphylococcus saprophyticus ATCC 15305 Ssap-NtrB-mediated [5-(aziridin-1-yl)-2-hydroxyamino-4-nitrobenzamide] formation after 30 mins by HPLC analysis; assay type: ADME; details: 0.5 h; how it was run: as §2
[21] = Prodrug conversion in Tris-HCl buffer assessed as Staphylococcus saprophyticus ATCC 15305 Ssap-NtrB-mediated [5-(aziridin-1-yl)-4-hydroxyamino-2-nitrobenzamide] formation after 30 mins by HPLC analysis; assay type: ADME; details: 0.5 h; how it was run: as §2
[22] = Ratio of apparent Kcat to apparent Km for Escherichia coli AzoR-mediated prodrug conversion using NADH as cofactor by steady state kinetic analysis; assay type: ADME

Row | SMILES | Activity [1] | Kcat/Km [3] | Kcat(app) [4] | Km [4] | Activity [6] | Kcat/Km [8] | Kcat/Km [9] | Kcat(app) [10] | Km [10] | Kcat(app) [11] | Km [11] | further results
1 | NC(=O)c1cc(N(CCCl)CCCl)c([N+](=O)[O-])cc1[N+](=O)[O-] | 60% | 9350 M⁻¹ s⁻¹ | 0.77 s⁻¹ | 82.4 µM | 60% | – | – | – | – | – | – | Drug metabolism [2]: Not Active; Drug metabolism [5]: Active
2 | NC(=O)N/N=C/c1ccc([N+](=O)[O-])o1 [NITROFURAZONE] | – | 44180 M⁻¹ s⁻¹ | 2.2 s⁻¹ | 49.8 µM | – | 66875 M⁻¹ s⁻¹ | 61764 M⁻¹ s⁻¹ | 10.7 s⁻¹ | 160 µM | 10.5 s⁻¹ | 170 µM | Ratio [7]: 1.4
3 | NC(=O)c1cc(N2CC2)c([N+](=O)[O-])cc1[N+](=O)[O-] [TRETAZICAR] | 55% | 2120 M⁻¹ s⁻¹ | 2.26 s⁻¹ | 1070 µM | 55% | 5600 M⁻¹ s⁻¹ | 7300 M⁻¹ s⁻¹ | 62 s⁻¹ | 11000 µM | 26 s⁻¹ | 3600 µM | Ratio [12]: 20; Kcat(app) [13]: 0.15 s⁻¹; Km ([13]; read-out: Km(app)): 6600 µM; Kcat/Km [14]: 110 M⁻¹ s⁻¹; Kcat(app) [15]: 0.15 s⁻¹; Km ([15]; read-out: Km(app)): 1400 µM; Kcat/Km [16]: 73000 M⁻¹ s⁻¹; Kcat(app) [17]: 16 s⁻¹; Km ([17]; read-out: Km(app)): 220 µM; Kcat/Km [18]: 13268 M⁻¹ s⁻¹; Kcat(app) [19]: 8.2 s⁻¹; Km ([19]; read-out: Km(app)): 618 µM; Drug metabolism [20]: Active; Drug metabolism [21]: Active; Kcat/Km [22]: 23 M⁻¹ s⁻¹
